# Results pooled from the literature.
# Each line is one published result; the experiments were not run side by side.
# Target: Rho-associated protein kinase 2 (ROCK2, Homo sapiens, UniProt O75116)
Structure (SMILES),effect on,mode,technique,concentration,endpoint,value
CC(C)(C)c1nc2c(s1)c1nc(N)ncc1c1ccc(NS(=O)(=O)c3c(F)cccc3F)c(F)c12,enzyme activity,inhibitor,radiometric,1 µM,remaining activity,100%
CCCOc1ccc(OC)c(F)c1C(=O)c1ccc(C(=O)N[C@@H]2CNC[C@H]2NC(=O)c2ccc3[nH]ncc3c2)cc1,enzyme activity,inhibitor,,0.75 µM,remaining activity,4%
CCN(CC)CCNC(=O)c1c(C)[nH]c(/C=C2\C(=O)Nc3ccc(F)cc32)c1C,cell-free assay,,,0.5 µM,remaining signal,72.1%
Cc1ccc(C(=O)Nc2ccc(CN3CCN(C)CC3)c(C(F)(F)F)c2)cc1C#Cc1cnc2cccnn12,enzyme activity,inhibitor,,23.5 nM,remaining activity,89%
CCOc1cc(-c2nncn2C)ccc1Nc1ncc2cc(C)nc(NCC(C)(C)C)c2n1,enzyme activity,inhibitor,FRET,1 µM,inhibition,< 15%
CO[C@@H](C)c1c(Nc2ccc([C@@H](N(C)C(=O)C3CCS(=O)(=O)CC3)C(F)(F)F)cc2)cnc2cc(Cl)nn12,cell-free assay,,competition with immobilised ligand,1 µM,remaining binding,100%
CC(C)(C)C(=O)c1sc(NC2CCCCC2)nc1N,enzyme activity,inhibitor,,10 µM,remaining activity,107%
COc1cc2ncnc(Nc3ccc(Oc4ccccc4)cc3C)c2cc1OC,enzyme activity,inhibitor,,1 µM,inhibition,1%
C[C@H](c1ccnc(Nc2nc3ccc(-c4cc(N(C)C)ncn4)cc3[nH]2)c1)N1CCN(C(=O)CC(F)(F)F)CC1,cell-free assay,,competition with immobilised ligand,0.1 µM,remaining binding,100%
Nc1nc(Nc2ccccc2)sc1C(=O)c1c(F)cccc1F,enzyme activity,inhibitor,,10 µM,remaining activity,55%
O=C(NCc1ncc(C(F)(F)F)cc1Cl)c1ccc2c(c1)C1(CCS(=O)(=O)CC1)[C@H](C1CC1)N2S(=O)(=O)c1ccc(F)cc1,cell-free assay,,competition with immobilised ligand,1 µM,remaining binding,95%
COc1cc(Cl)c(C(=O)N[C@@H](CN[C@H]2CC[C@@H](N)CC2)Cc2ccc(C#N)cc2)cc1-c1ccc(CN[C@H](C)c2ccc(C)cc2)o1,enzyme activity,inhibitor,,1 µM,remaining activity,96%
CCS(=O)(=O)c1cc2cc(C[C@@](O)(CC(C)(C)c3ccc(F)cc3C(N)=O)C(F)(F)F)[nH]c2cn1,cell-free assay,,competition with immobilised ligand,1 µM,remaining binding,76%
CS(=O)(=O)CCNCc1ccc(-c2ccc3ncnc(Nc4ccc(OCc5cccc(F)c5)c(Cl)c4)c3c2)o1,cell-free assay,,,0.5 µM,remaining signal,92.7%
CCN(CC)c1ccc(C2=NNC(=O)CC2C)cc1[N+](=O)[O-] (stereo not shown),enzyme activity,inhibitor,,10 µM,remaining activity,99%
FC(F)c1nc2ccccc2n1-c1nc(N2CCOCC2)nc(N2CCOCC2)n1,enzyme activity,inhibitor,,10 µM,remaining activity,85%
Cc1sc(C(=O)NC2COC2)cc1-n1cc(NC(=O)Nc2c(F)cccc2Cl)cn1,enzyme activity,inhibitor,,10 µM,remaining activity,93.6%
CCCS(=O)(=O)Nc1ccc(F)c(C(=O)c2c[nH]c3ncc(-c4ccc(Cl)cc4)cc23)c1F,enzyme activity,inhibitor,,1 µM,inhibition,< 10%
Cc1ccc(NC(=O)c2ccc(C)c(C(F)(F)F)c2)cc1C#Cc1nn(C2CCC(O)CC2)c2ncnc(N)c12 (stereo not shown),cell-free assay,,,10 µM,remaining signal,56%
COc1cc(Nc2cnc(C#N)c(O[C@H](C)CN(C)C)n2)ncc1-c1cnn(C)c1,enzyme activity,inhibitor,radiometric,10 µM,remaining activity,40%
Cc1ccc(Nc2nccc(N(C)c3ccc4c(C)n(C)nc4c3)n2)cc1S(N)(=O)=O,enzyme activity,inhibitor,,10 µM,inhibition,-27%
Cn1cnc(Br)c1C1=CN(c2ncnc3[nH]cnc23)CCS1,enzyme activity,inhibitor,radiometric,50 nM,inhibition,18.6%
N#CCCc1ccc2c(c1)-c1[nH]c3ccc([N+](=O)[O-])cc3c1CC(=O)N2,cell-free assay,,,0.5 µM,remaining signal,28.6%
CNCc1ccc(-c2cc(-c3nc(-c4ccc(S(=O)(=O)C(C)C)cc4)cnc3N)on2)cc1,enzyme activity,inhibitor,,2 µM,inhibition,13%
O=C(CSc1nc2nccnc2c(=O)n1CCc1ccccc1)Nc1nccs1,enzyme activity,inhibitor,,10 µM,inhibition,2%
CN(C)CC#Cc1ccc(OCCCc2sc(N3CCc4cccc(C(=O)Nc5nc6ccccc6s5)c4C3)nc2C(=O)O)c(F)c1,cell-free assay,,competition with immobilised ligand,1 µM,remaining binding,100%
O=C(Nc1cnn(-c2csc(C(=O)NC3COC3)c2)c1)Nc1ccccc1Cl,enzyme activity,inhibitor,,5 µM,remaining activity,100%
C=CC(=O)Nc1cc(Nc2nccc(Nc3cc(Cl)c(F)cc3C(C)(C)O)n2)c(OC)cc1N1CC[C@@H](N(C)C)C1,enzyme activity,inhibitor,,1 µM,inhibition,15%
CC/C(=N\NC(=O)NCc1cccc(O)c1)c1ccc(O)c(C)c1O,enzyme activity,inhibitor,,0.1 µM,inhibition,82.6%
O=C1NC(c2ccccn2)Sc2ccccc21 (stereo not shown),cell-free assay,,competition with immobilised ligand,1 µM,remaining binding,67%
Cn1cncc1C1=CN(c2ncnc3[nH]cnc23)CCS1,enzyme activity,inhibitor,radiometric,2 µM,inhibition,93.3%
CN([C@@H]1CCc2c(CC(=O)O)c3ccccc3n2C1)S(=O)(=O)c1ccc(F)cc1,cell-free assay,,competition with immobilised ligand,1 µM,remaining binding,100%
O=C1NC(=O)c2cc(Nc3ccc(F)cc3)c(Nc3ccc(F)cc3)cc21,cell-free assay,,,0.5 µM,remaining signal,92.8%
CNC(=O)c1cc(Oc2ccc(NC(=O)Nc3ccc(Cl)c(C(F)(F)F)c3)cc2)ccn1,enzyme activity,inhibitor,,10 µM,inhibition,38%
Oc1cccc(-c2nc(N3CCOCC3)c3oc4ncccc4c3n2)c1,enzyme activity,inhibitor,,10 µM,remaining activity,91%
O=C(Nc1cnc(Oc2ccc(F)cc2)nc1)N1CCc2ncccc2[C@@H]1c1ccc(F)cc1,cell-free assay,,competition with immobilised ligand,1 µM,remaining binding,100%
Cc1cc(NC(=O)c2cccc3cc(-c4cccc5[nH]nc(N)c45)ccc23)ccc1F,enzyme activity,inhibitor,,0.1 µM,activity vs control,98%
